IC50 and Activity data for one compound are collected here from ChEMBL document CHEMBL4732164, “Structure-Based Design of Potent Selective Nanomolar Type-II Inhibitors of Glycogen Synthase Kinase-3β” (J Med Chem, 2021).

Assay [1] addresses Glycogen synthase kinase-3 beta (Homo sapiens, UniProt P49841). In words: Inhibition of recombinant human GSK-3beta using phosphorylated polypeptide as substrate incubated for 30 mins in presence of ATP by kinase-glo luminescence assay. A digest of the protocol: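 Buffer is 50 mM HEPES pH 7.5, 1 mM EDTA, 1 mM EGTA, 15 mM magnesium acetate. Runs 30 min at 30 °C; luminescence read 10 min after reagent. Inhibition is relative to no-inhibitor maximal activity.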
A general note: In Kinase-Glo more light means more ATP remaining.

Assay [2] addresses Cyclin-dependent kinase 2 (Homo sapiens) (UniProt P24941). As to the kind of experiment: Inhibition of CDK2 (unknown origin) assessed as enzyme remaining activity at 5 uM relative to control.
The target of assay [3] is Cyclin-dependent kinase 5 (Homo sapiens) (UniProt Q00535). As to the kind of experiment: Inhibition of CDK5 (unknown origin) assessed as enzyme remaining activity at 5 uM relative to control.
Cyclin-dependent kinase 5 (Homo sapiens), sequence (Q00535 whole entry, looked up): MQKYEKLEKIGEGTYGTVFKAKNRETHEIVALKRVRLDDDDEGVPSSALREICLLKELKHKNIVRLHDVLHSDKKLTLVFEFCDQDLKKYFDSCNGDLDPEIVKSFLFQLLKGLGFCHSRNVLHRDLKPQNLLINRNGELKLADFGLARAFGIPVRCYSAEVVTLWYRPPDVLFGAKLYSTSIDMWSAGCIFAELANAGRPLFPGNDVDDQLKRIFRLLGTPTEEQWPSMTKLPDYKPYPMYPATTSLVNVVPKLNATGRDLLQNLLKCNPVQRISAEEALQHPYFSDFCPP
In assay [4] the target is Cyclin-dependent kinase 9 (Homo sapiens) (UniProt P50750). In words: Inhibition of CDK9 (unknown origin) assessed as enzyme remaining activity at 5 uM relative to control.
Cyclin-dependent kinase 9 (Homo sapiens), sequence (P50750 whole entry): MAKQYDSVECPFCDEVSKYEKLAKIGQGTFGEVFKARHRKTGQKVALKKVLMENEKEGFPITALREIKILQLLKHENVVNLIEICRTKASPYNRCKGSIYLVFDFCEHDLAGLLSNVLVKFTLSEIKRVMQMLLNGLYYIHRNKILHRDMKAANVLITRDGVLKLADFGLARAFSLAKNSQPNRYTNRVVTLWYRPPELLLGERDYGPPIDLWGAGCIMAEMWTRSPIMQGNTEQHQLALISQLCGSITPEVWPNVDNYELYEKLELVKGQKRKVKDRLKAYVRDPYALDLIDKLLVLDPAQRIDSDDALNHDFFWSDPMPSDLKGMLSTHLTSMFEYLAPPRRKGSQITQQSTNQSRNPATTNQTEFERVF
The target in assay [5] is Mitogen-activated protein kinase 3 (Homo sapiens) (UniProt P27361). As to the kind of experiment: Inhibition of ERK1 (unknown origin) assessed as enzyme remaining activity at 5 uM relative to control.
Mitogen-activated protein kinase 3 (Homo sapiens), sequence (P27361 whole entry): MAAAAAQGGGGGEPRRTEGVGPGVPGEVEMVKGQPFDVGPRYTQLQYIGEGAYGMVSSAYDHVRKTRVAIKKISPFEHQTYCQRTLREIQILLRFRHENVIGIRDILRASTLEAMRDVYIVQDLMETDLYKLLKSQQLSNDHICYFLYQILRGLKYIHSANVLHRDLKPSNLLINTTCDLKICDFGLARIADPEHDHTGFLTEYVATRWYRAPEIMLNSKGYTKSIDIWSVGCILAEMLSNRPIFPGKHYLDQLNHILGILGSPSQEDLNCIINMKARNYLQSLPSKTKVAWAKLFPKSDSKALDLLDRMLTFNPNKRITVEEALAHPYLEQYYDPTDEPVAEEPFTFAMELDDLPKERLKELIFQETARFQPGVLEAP
Assay [6] deals with Mitogen-activated protein kinase 1 (Homo sapiens) (UniProt P28482). In words: Inhibition of ERK2 (unknown origin) assessed as enzyme remaining activity at 5 uM relative to control.
Mitogen-activated protein kinase 1 (Homo sapiens), sequence (P28482 whole entry): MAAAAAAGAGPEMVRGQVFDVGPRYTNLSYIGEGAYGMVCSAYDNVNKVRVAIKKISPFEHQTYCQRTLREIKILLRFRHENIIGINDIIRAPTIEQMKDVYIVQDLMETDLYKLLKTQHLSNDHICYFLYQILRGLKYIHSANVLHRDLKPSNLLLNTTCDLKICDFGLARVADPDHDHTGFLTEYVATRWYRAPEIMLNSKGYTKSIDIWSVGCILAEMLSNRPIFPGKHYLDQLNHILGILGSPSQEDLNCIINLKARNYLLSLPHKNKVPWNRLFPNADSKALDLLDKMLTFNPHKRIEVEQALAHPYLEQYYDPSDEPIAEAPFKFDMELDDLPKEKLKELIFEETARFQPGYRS
For a further assay, the species on record is Homo sapiens. As to the kind of experiment: Inhibition of PKA (unknown origin) assessed as enzyme remaining activity at 5 uM relative to control.
Assay [7] addresses RAC-alpha serine/threonine-protein kinase (Homo sapiens) (UniProt P31749). As to the kind of experiment: Inhibition of PKBalpha (unknown origin) assessed as enzyme remaining activity at 5 uM relative to control.
Assay [8] addresses Protein kinase C alpha type (Homo sapiens) (UniProt P17252). In words: Inhibition of PKCalpha (unknown origin) assessed as enzyme remaining activity at 5 uM relative to control.
Assay [9] concerns the target Protein kinase C gamma type (Homo sapiens) (UniProt P05129). In words: Inhibition of PKCgamma (unknown origin) assessed as enzyme remaining activity at 5 uM relative to control.
Assay [10] deals with Glycogen synthase kinase-3 alpha (Homo sapiens) (UniProt P49840). As to the kind of experiment: Inhibition of GSK3alpha (unknown origin) assessed as enzyme remaining activity at 5 uM relative to control.
Glycogen synthase kinase-3 alpha (Homo sapiens), sequence (P49840 2-483 limits assumed): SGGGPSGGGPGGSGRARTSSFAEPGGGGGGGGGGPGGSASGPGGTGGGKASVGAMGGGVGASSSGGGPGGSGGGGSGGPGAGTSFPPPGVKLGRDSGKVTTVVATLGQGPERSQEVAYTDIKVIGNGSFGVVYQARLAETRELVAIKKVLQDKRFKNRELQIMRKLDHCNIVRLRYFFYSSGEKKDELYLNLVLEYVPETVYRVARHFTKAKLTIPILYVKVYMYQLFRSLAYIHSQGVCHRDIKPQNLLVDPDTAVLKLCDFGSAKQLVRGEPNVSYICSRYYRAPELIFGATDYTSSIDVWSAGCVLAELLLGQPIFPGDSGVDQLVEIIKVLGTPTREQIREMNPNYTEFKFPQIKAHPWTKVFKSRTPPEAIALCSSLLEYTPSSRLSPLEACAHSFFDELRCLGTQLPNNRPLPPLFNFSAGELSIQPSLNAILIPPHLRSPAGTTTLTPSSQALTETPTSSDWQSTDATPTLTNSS
The subject of a further assay is SH-SY5Y. As to the kind of experiment: Neuroprotective activity against OA-induced neuronal injury in human SH-SY5Y cells assessed as reduction in cell death at 0.1 to 10 uM pre-incubated for 1 hrs followed by OA addition measured after 24 hrs by MTT assay. It counts as functional, cell-based. As to conditions: dose 0.1-10 µM. The gist of the method: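 SH-SY5Y cells (DMEM, 10% FBS, 1% pen/strep, 37 °C, 5% CO2) seeded at 60,000/well and grown 48 h. Compound (0.1, 0.5, 1, 5, 10 μM) added 1 h before okadaic acid at 30 nM, then 24 h. Viability by MTT (0.5 mg/mL, ≥4 h), formazan in DMSO, A595, as % control. Mean ± SEM, three independent experiments.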
(Formazan colour is commonly taken as a measure of viable cells.)

Molecules are shown by their SMILES. Active and inactive are the calls of the source. No cut-off for these calls is given here.

RAC-alpha serine/threonine-protein kinase (Homo sapiens), sequence (P31749 whole entry): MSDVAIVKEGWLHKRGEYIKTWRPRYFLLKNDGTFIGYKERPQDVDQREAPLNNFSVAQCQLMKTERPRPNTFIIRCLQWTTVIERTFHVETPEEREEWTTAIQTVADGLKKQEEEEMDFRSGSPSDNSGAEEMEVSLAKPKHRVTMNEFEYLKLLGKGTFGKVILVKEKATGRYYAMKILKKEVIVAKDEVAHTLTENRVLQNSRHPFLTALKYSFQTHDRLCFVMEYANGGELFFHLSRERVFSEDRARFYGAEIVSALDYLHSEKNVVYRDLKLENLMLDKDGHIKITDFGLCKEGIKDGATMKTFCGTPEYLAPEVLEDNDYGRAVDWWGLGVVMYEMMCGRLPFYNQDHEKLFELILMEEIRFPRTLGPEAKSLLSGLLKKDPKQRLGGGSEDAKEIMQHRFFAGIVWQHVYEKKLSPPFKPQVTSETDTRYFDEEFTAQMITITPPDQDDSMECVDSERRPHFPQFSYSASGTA
Glycogen synthase kinase-3 beta, sequence (P49841 whole entry): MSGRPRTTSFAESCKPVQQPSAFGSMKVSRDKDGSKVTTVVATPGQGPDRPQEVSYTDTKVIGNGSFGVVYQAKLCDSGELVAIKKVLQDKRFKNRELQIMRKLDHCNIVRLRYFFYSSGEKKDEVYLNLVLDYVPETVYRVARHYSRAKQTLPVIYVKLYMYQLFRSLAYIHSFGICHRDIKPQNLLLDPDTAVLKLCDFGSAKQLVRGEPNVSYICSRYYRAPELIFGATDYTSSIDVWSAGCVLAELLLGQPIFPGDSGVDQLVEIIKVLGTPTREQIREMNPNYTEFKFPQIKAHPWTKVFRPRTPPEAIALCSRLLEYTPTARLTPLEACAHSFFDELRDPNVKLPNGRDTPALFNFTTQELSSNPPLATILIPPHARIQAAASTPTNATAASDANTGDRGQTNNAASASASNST

In the case of `COc1ccc(-c2ccnc(N[C@H]3CO[C@H]4[C@@H]3OC[C@@H]4NC(=O)Nc3ccc(C(C)=O)cc3)n2)cc1`, in assay [1], the IC50 (as a rule, the concentration at which inhibition is half-maximal) amounted to 412 nM. The Activity is above 50% in assay [2]; above 50% in [3]; 33.8% in assay [4]; above 50% in [5]; above 50% in [6]; above 50% in the assay filed under Homo sapiens. The Activity in [7], in assay [8], in assay [9] and in assay [10] was above 50% in each case. Moreover, the outcome in the assay on SH-SY5Y was Active.
